Test results reported in PubChem BioAssay AID624259 (Broad Institute, 2012).
“And” between values parts separate entries of the source, which are not always exact repeats. Equal values may be shown once. The source made the active and inactive calls.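 Rule for the calls: active = luminescence drop whose fitted half-maximal dose is at or below twice the top valid tested dose; inconclusive = flat fit with 30 to 70% inhibition, or poor fit; inactive = the rest, including signal rises.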

What was measured:
[1] = tested on: SK-MEL-5 TRPM1-promoter luciferase reporter, 24 h; test: reducers of TRPM1 reporter luminescence – cell-based, SK-MEL-5, dry powder samples, set 3, MITF inhibitor project, dose response (AID 624259)
Method in brief: (§1)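 Test system: SK-MEL-5 melanoma line with stable TRPM1 promoter–luciferase reporter; dosing: compound in DMSO, 100 nL pinned per well; incubation: compound exposure 24 h, 37 °C; detection: luminescence after SteadyGlo luciferase reagent addition; read-out: reporter luminescence decrease, reflecting reduced MITF-driven TRPM1 expression; benchmarks: parthenolide as positive (inhibition) control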

[2] = as above; settings: SK-MEL-5 TRPM1-promoter luciferase reporter, 24 h; at 35 µM (top of the series)
Method in brief: as §1

| Structure (SMILES) | AC50 [1] | activity change, negative = inhibition [2] |
| --- | --- | --- |
| CC(=O)NC1=C(c2ccc3c(c2)oc2ccccc23)C(=O)c2ccccc2C1=O | 5.89 µM |  |
| COc1ccc(C2=C(NC(=O)c3cccc(Cl)c3)C(=O)c3ccccc3C2=O)cc1 | 33.5 µM |  |
| O=C(NC1=C(N2CCSCC2)C(=O)c2ccccc2C1=O)c1ccccc1 | 5.8 µM |  |
| C=CCNC1=C(N2CCCCC2)C(=O)c2ccccc2C1=O | 0.722 µM |  |
| C=CCNC1=C(N2CCN(CC)CC2)C(=O)c2ccccc2C1=O | 11.3 µM |  |
| COc1ccc(C2=C(NC(=O)c3cccc(OC)c3)C(=O)c3ccccc3C2=O)cc1 | 17.5 µM |  |
| O=C(NC1=C(c2ccccc2)C(=O)c2ccccc2C1=O)c1ccccc1 | 10.5 µM |  |
| O=C(NC1=C(N2CCOCC2)C(=O)c2ccccc2C1=O)c1ccccc1 | 11.1 µM |  |
| Cc1ccc(C(=O)NC2=C(c3ccc(OC(F)(F)F)cc3)C(=O)c3ccccc3C2=O)o1 | 27.5 µM |  |
| CCN1CCN(C2=C(NS(=O)(=O)c3ccc(Br)cc3)C(=O)c3ccccc3C2=O)CC1 | 12.6 µM |  |
| O=C(CNc1cccc2ccccc12)N/N=C/c1ccc([N+](=O)[O-])o1 | 3.08 µM |  |
| CC(=O)NC1=C(c2ccc(Oc3ccccc3)cc2)C(=O)c2ccccc2C1=O | 28.1 µM |  |
| C=CCNC1=C(NS(=O)(=O)c2ccc(Br)cc2)C(=O)c2ccccc2C1=O | 22.9 µM |  |
| O=C1C(NS(=O)(=O)c2ccc(Br)cc2)=C(N2CCSCC2)C(=O)c2ccccc21 | 35.5 µM |  |
| COc1ccc(C(=O)NC2=C(c3ccccc3)C(=O)c3ccccc3C2=O)cc1 | 14.7 µM |  |
| C=CCNC1=C(NCCN(CC)CC)C(=O)c2ccccc2C1=O | 3.05 µM |  |
| COc1ccc(C2=C(NC(=O)c3ccc(OC)cc3-c3cccc(OC)c3)C(=O)c3ccccc3C2=O)cc1 |  | 25.2% (inactive) |
| COc1ccc(C(=O)NC2=C(c3ccc(OC(F)(F)F)cc3)C(=O)c3ccccc3C2=O)cc1 |  | -7.11% (inactive) |
| O=C(NC1=C(c2ccccc2)C(=O)c2ccccc2C1=O)c1ccco1 | 9.91 µM |  |
| C=CCNC1=C(NCC=C)C(=O)c2ccccc2C1=O |  | -10.6% (inactive) |

| Structure (SMILES) | AC50 [1] | activity change, negative = inhibition [2] |
| --- | --- | --- |
| CC(=O)NC1=C(c2ccc(Cl)cc2)C(=O)c2ccccc2C1=O | 8 µM |  |
| Cc1nc2ccccc2n1/N=C/c1ccc([N+](=O)[O-])s1 | 3.29 µM |  |
| C=CCNC1=C(Cl)C(=O)c2ccccc2C1=O | 4.57 µM and 4.74 µM |  |
| CC(=O)NC1=C(c2ccccc2)C(=O)c2ccccc2C1=O | 8.08 µM |  |
| COc1ccc(C2=C(NC(=O)c3ccc(Cl)cc3)C(=O)c3ccccc3C2=O)cc1 | 33.6 µM |  |
| CC1CCN(CC(CS(=O)(=O)c2ccc([N+](=O)[O-])cc2)N2CCC(C)CC2)CC1 (stereo not given) | 14.2 µM |  |
| C=CCNC1=C(NCCCN(CC)CC)C(=O)c2ccccc2C1=O | 5.77 µM |  |
| COc1cccc(-c2cc(C(=O)NC3=C(Cl)C(=O)c4ccccc4C3=O)ccc2OC)c1 | 10.4 µM |  |
| O=C1C(NS(=O)(=O)c2ccc(Br)cc2)=C(N2CCCCC2)C(=O)c2ccccc21 | 20.1 µM |  |
| NC1=C(c2ccccc2)C(=O)c2ccccc2C1=O | 14.5 µM |  |
| CCN1CCN(C2=C(NC(=O)c3ccccc3)C(=O)c3ccccc3C2=O)CC1 | 1.27 µM |  |
| COc1ccc(C2=C(NC(=O)c3ccccc3Cl)C(=O)c3ccccc3C2=O)cc1 | 11.8 µM |  |
| CN1CCN(C2=C(NS(=O)(=O)c3ccc(Br)cc3)C(=O)c3ccccc3C2=O)CC1 | 2.07 µM |  |
| CC(=O)NC1=C(c2cccc(Cl)c2)C(=O)c2ccccc2C1=O | 7.59 µM |  |
| CN1CCN(C2=C(NC(=O)c3ccccc3)C(=O)c3ccccc3C2=O)CC1 | 1.13 µM |  |
| Cc1ccc(C(=O)NC2=C(c3ccccc3)C(=O)c3ccccc3C2=O)o1 | 9.24 µM |  |
| CCN1c2ccccc2NC2N=C(OC)C(c3ccccc3)C21 (stereo not given) | 4.27 µM |  |
| O=C1C(NS(=O)(=O)c2ccc(Br)cc2)=C(N2CCOCC2)C(=O)c2ccccc21 | 13.2 µM |  |
| C=CCNC1=C(N2CCOCC2)C(=O)c2ccccc2C1=O | 3.46 µM |  |
| O=C1C(Nc2ccccc2)=C(N2CCOCC2)C(=O)c2ccccc21 | 8.43 µM |  |

| Structure (SMILES) | AC50 [1] | activity change, negative = inhibition [2] |
| --- | --- | --- |
| O=C(NC1=C(c2ccc(OC(F)(F)F)cc2)C(=O)c2ccccc2C1=O)c1ccccc1 | 31.3 µM |  |
| COc1ccc(S(=O)(=O)N(C(C)=O)c2ccc(OC(C)=O)c3ccccc23)cc1[N+](=O)[O-] | 11.5 µM |  |
| COc1ccc(C(=O)NC2=C(c3ccc(OC)cc3)C(=O)c3ccccc3C2=O)cc1 | 11.9 µM |  |
| O=C1C(NS(=O)(=O)c2cccs2)=C(N2CCOCC2)C(=O)c2ccccc21 | 14.9 µM |  |
| O=C(NC1=C(c2ccc(OC(F)(F)F)cc2)C(=O)c2ccccc2C1=O)c1ccccc1F | 34.7 µM |  |
| O=C(NC1=C(c2ccc(OC(F)(F)F)cc2)C(=O)c2ccccc2C1=O)c1ccco1 | 31.1 µM |  |
| O=C(NC1=C(c2ccc(Oc3ccccc3)cc2)C(=O)c2ccccc2C1=O)c1ccccc1 |  | 17.5% (inactive) |
| O=C(NC1=C(Cl)C(=O)c2ccccc2C1=O)c1ccccc1 | 1.1 µM |  |
| C=CCNC1=C(N2CCN(C)CC2)C(=O)c2ccccc2C1=O | 7.93 µM |  |
| C=C1C(=O)OC2C1CC/C(C)=C\CCC1(C)OC21 (stereo not given) | 7.5 µM |  |
| C=CCNC1=C(N2CCSCC2)C(=O)c2ccccc2C1=O | 3.98 µM |  |
| COc1ccc(C2=C(NC(=O)c3ccccc3OC)C(=O)c3ccccc3C2=O)cc1 |  | 14.6% (inactive) |
| O=C(NC1=C(c2ccccc2)C(=O)c2ccccc2C1=O)c1ccc(Br)cc1 | 18.1 µM |  |
| COc1ccc(C2=C(NC(C)=O)C(=O)c3ccccc3C2=O)cc1 | 6.89 µM |  |
| CN1CCN(C2=C(NS(=O)(=O)c3cccs3)C(=O)c3ccccc3C2=O)CC1 | 2.69 µM |  |
| COc1ccc(C2=C(NC(=O)c3ccc4ccccc4c3)C(=O)c3ccccc3C2=O)cc1 |  | 24.2% (inactive) |
| COc1cccc(C2=C(NC(=O)c3ccccc3)C(=O)c3ccccc3C2=O)c1 | 32 µM |  |
| C=CCNC1=C(NCCCN2CCOCC2)C(=O)c2ccccc2C1=O | 8.83 µM |  |
| O=C(NC1=C(c2ccc(OC(F)(F)F)cc2)C(=O)c2ccccc2C1=O)c1ccc(Br)cc1 | 35.1 µM |  |
| CCN1CCN(C2=C(NS(=O)(=O)c3cccs3)C(=O)c3ccccc3C2=O)CC1 | 6.16 µM |  |
